Data on three compounds can be found in article PMC10973196 (Saudi Pharmaceutical Journal : SPJ, 2024).

By IC50 is commonly meant the point on the concentration scale where inhibition reaches its midpoint.

Structures are written as SMILES. Values after ≈ are worked out from the molar mass of the structure shown.

Data set [1] has as its target SARS-CoV-2 main protease (Mpro) (Severe acute respiratory syndrome coronavirus 2, UniProt P0DTD1). As to the kind of experiment: biochemical.
The test system of another data set is lung cancer cell (A549). Nature of the data set: Cell viability. It is filed as cell-based. The following applies: Homo sapiens, A549, 48 h, read-out: IC50, cytotoxic activity. In short, it runs like this: (§1)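 Cells were seeded in 96-well plates, grown for 24 h, then exposed to test compounds at various concentrations for 48 h. MTT solution (5 mg/mL) was added for 2–4 h at 37 °C, and formazan absorbance was read at 570 nm. Viability was expressed as treated/untreated absorbance ×100, and IC50 was fitted from viability dose-response curves.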

Another data set is described as follows: Cell viability. It is filed as cell-based. To be noted: human, normal HUVEC cells. The essentials:
as §1

Turning to `C[C@@H]1O[C@@H](Oc2cc3c(=O)oc4c(O)c(O)cc5c(=O)oc(c2O)c3c45)[C@H](O)[C@H](O)[C@H]1O` [Compound 10, ellagic acid-2-O-α-L-rhamnopyranoside (eschweilenol C)], the IC50 in data set [1] is 22.3 µM; in the data set with lung cancer cell (A549), greater than 100 µg/mL. In the data set “Cell viability”, this compound yielded an IC50 at 48 h greater than 100 µg/mL.

With `O=c1cc(-c2ccc(O)cc2)oc2cc(O)c([C@@H]3O[C@H](CO)[C@@H](O)[C@H](O)[C@H]3O)c(O)c12` [Compound 14, apigenin-6-C-β-D-glucoside (isovitexin)], the IC50 is 21.7 µM in data set [1] and greater than 100 µg/mL in the data set with lung cancer cell (A549). In addition, the IC50 at 48 h in “Cell viability” is greater than 100 µg/mL.

In the case of `COc1cccc2c1C(=O)c1c(O)c3c(c(O)c1C2=O)C[C@@](O)(C(=O)CO)C[C@@H]3O[C@H]1C[C@H](N)[C@H](O)[C@H](C)O1` [Doxorubicin, reference compound], the IC50 in the data set with lung cancer cell (A549) was 1.45 ± 0.05 µg/mL (≈ 2.67 µM). This compound also gave an IC50 at 48 h in “Cell viability” of 2.5 ± 0.1 µg/mL (≈ 4.6 µM).
